Entries after “also recorded” stand apart in the source; their conditions may differ. Values belong to the compound of their own block, whether it stands above or below them.
What was measured:
human mGlu1 WT receptor [1] = target: T1, human mGlu1 WT receptor (Homo sapiens, UniProt Q13255); assay: Calcium mobilization mGlu1 assay; assay type: cell-based
hmGlu4 = hmGlu4 (Homo sapiens, UniProt Q14833); assay: Calcium mobilization assay, mGlu4 PAM activity; assay type: cell-based; conditions: n = 3 in triplicate
[2] = test system: human mGlu1 mutant receptors (P729T, A683E, Y632H, P1014S); assay type: cell-based; conditions: noted at compound concentrations above 1 μM
mGlu2 = assay: Standard fold-shift selectivity assay; assay type: cell-based; conditions: 10 μM compound
[3] = In vitro intrinsic and hepatic clearance, rat; assay type: in vitro ADME
[4] = test system: CA3 pyramidal cell body layer in a mouse hippocampal slice preparation; assay: Extracellular recording of spontaneous spike
Summary of the method: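 Hippocampal slices with extracellular recording from the CA3 pyramidal cell body layer. Frequency of spontaneous activity was tracked before, during and after bath application and washout of test compound (10 μM) or DHPG (50 μM, positive control). Each was compared with baseline by paired t test, n = 6 per treatment.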

Male C57Bl/6 mice = assay: Behavioral convulsions, modified Racine score; assay type: in vivo; conditions: for behavioral convulsions (modified Racine score 0–5): 10% Tween 80, monitored 3 h, n = 3
Summary of the method: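 Male C57Bl/6 mice (25–30 g) got a single ip dose of test compound (100 mg/kg) or a reference mGlu5 ago-PAM (1 or 3 mg/kg). Behavior was watched continuously for 3 h and convulsions were scored on a modified Racine scale (0–5).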

[5] = In vitro intrinsic and hepatic clearance, human; assay type: in vitro ADME
[6] = Plasma free fraction, human plasma; assay type: in vitro ADME
rat mGlu1 WT receptors = rat mGlu1 WT receptors (Rattus norvegicus, UniProt P23385); assay: Calcium mobilization concentration-response curves on rat mGlu1; assay type: cell-based
[7] = Ex vivo metabolism/stability in rat plasma; assay type: in vitro ADME; conditions: 10 μM incubation, 37 °C, 4 h, mass spectrometry
Summary of the method: (§1)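 Test compound at 10 μM incubation concentration in rat or human plasma at 37 °C. Samples were taken at 0 and 4 h and analysed by mass spectrometry for remaining parent and for metabolites formed.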

[8] = Plasma free fraction, rat plasma; assay type: in vitro ADME
[9] = Ex vivo metabolism/stability in human plasma; assay type: in vitro ADME; conditions: 10 μM incubation, 37 °C, 4 h, mass spectrometry
Summary of the method: as §1

human mGlu1 WT receptor [10] = target: T1, human mGlu1 WT receptor; assay: Fold-shift of glutamate concentration-response curve, human mGlu1 WT cells; assay type: cell-based; conditions: 10 μM compound
Rat iv PK = assay type: in vivo; conditions: rat iv PK (0.2 mg/kg)

T1 sequence (Q13255 19-1194): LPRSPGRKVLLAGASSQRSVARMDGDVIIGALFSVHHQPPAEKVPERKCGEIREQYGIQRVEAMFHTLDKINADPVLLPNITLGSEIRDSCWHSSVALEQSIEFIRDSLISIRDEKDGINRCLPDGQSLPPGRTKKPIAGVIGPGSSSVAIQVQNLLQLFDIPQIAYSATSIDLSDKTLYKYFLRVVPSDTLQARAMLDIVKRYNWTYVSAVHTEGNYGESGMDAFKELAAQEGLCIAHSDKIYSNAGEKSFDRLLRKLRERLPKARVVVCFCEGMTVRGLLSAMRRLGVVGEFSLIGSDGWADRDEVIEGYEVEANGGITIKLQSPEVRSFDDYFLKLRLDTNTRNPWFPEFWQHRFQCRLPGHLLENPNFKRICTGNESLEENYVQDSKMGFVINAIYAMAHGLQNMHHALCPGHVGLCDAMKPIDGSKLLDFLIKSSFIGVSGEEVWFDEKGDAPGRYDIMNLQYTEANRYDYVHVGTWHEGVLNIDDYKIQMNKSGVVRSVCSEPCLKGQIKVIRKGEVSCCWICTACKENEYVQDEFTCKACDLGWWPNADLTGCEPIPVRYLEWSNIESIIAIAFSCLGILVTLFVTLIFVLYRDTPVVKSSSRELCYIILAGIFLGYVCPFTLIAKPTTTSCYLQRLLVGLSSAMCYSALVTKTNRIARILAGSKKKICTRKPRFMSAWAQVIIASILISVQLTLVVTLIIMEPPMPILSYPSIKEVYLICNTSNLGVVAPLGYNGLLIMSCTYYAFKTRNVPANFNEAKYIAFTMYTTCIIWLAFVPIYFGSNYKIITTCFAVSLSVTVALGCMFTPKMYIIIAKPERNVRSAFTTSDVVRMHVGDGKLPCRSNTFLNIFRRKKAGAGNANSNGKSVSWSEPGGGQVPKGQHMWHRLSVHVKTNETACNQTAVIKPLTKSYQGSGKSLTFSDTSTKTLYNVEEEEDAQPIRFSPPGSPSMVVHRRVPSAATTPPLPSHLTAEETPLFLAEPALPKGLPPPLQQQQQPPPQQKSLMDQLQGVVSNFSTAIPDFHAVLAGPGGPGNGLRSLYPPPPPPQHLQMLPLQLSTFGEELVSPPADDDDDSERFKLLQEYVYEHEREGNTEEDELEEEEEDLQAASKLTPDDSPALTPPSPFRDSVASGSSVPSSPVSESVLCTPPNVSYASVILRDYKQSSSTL
rat mGlu1 WT receptors, sequence (P23385 19-1199): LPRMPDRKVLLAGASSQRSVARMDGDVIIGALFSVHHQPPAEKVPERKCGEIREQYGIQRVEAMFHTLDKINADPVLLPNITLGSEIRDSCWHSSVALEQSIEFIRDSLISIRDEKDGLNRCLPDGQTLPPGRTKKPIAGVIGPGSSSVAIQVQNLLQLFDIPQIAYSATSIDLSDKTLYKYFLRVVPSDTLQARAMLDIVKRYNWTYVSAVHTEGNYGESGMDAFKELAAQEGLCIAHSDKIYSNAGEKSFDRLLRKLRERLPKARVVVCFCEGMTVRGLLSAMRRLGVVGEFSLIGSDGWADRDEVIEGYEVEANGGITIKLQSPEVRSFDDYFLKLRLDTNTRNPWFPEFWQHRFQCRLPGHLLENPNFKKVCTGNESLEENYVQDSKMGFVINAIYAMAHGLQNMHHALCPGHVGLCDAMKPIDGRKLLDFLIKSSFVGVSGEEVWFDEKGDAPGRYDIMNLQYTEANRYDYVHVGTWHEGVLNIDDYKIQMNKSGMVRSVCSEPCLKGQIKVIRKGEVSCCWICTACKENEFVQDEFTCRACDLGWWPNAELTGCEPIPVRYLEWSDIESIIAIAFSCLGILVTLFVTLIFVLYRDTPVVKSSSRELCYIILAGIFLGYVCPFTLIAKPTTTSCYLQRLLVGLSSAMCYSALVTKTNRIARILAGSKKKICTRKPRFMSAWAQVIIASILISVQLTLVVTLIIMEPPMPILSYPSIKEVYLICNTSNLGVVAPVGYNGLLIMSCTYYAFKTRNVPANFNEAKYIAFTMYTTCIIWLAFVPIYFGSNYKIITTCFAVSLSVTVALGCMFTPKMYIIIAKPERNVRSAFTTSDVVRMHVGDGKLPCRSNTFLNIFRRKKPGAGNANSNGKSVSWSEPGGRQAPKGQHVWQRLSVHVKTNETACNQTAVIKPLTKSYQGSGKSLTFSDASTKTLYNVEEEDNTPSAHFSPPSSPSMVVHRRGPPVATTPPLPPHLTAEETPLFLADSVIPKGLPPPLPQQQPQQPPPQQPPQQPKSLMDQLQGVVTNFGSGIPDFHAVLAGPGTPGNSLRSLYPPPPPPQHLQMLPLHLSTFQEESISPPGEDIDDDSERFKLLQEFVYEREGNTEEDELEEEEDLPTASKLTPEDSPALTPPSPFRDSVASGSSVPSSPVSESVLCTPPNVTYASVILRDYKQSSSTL
hmGlu4, sequence (Q14833 33-912): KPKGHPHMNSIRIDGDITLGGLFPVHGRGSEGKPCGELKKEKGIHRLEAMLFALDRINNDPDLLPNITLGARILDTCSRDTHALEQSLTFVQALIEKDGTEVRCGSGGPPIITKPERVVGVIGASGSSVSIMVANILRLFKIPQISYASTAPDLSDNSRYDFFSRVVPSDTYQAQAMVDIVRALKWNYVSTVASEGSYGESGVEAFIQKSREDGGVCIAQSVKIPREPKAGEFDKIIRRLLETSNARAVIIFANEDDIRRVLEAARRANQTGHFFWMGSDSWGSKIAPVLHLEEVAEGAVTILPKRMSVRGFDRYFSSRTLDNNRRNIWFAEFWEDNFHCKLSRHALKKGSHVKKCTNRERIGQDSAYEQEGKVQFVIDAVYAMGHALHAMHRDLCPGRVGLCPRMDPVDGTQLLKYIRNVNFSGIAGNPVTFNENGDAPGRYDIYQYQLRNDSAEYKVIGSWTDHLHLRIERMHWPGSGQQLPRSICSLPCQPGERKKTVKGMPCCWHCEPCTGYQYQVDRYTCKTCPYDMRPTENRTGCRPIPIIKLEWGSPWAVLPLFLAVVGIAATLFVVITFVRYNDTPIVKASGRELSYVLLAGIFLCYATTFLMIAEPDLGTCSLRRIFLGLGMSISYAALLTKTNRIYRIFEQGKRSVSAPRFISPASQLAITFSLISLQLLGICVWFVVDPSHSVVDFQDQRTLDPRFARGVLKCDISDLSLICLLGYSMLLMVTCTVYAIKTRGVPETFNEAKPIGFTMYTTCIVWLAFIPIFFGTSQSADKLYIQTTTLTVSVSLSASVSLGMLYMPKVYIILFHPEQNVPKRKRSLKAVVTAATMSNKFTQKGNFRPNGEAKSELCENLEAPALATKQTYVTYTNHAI

mGlu1 PAM activity in words (human mGlu1 WT receptor [1]): inactive
Compound: O=C(Nc1ccc(N2C(=O)c3ccccc3C2=O)c(Cl)c1)c1cncs1 [9i]

hmGlu4 pEC50 (±SEM) (hmGlu4): 5.94 ± 0.22
Compound: Cc1ccoc1C(=O)Nc1ccc(N2C(=O)c3cccc(Cl)c3C2=O)c(Cl)c1 [17c, N-(3-Chloro-4-(4-chloro-1,3-dioxoisoindolin-2-yl)phenyl)-3-methylfuran-2-carboxamide]

rat CLHEP [3]: 52.3 mL/min/kg
rat CLINT [3]: 207 mL/min/kg
hmGlu4 pEC50 (±SEM) (hmGlu4): 5.95 ± 0.16
human CLHEP [5]: 2.70 mL/min/kg
human CLINT [5]: 3.10 mL/min/kg
Compound: Cc1ccoc1C(=O)Nc1ccc(N2C(=O)c3cccc(F)c3C2=O)c(Cl)c1 [17e, N-(3-Chloro-4-(4-fluoro-1,3-dioxoisoindolin-2-yl)phenyl)-3-methylfuran-2-carboxamide]
ago-PAM activity across all four mutants [2]: ≤ 40%
fold shift of glutamate CRC at mGlu2 (mGlu2): < 2 fold
induction of epileptiform activity in CA3 ([4]; 10 μM bath application): did not induce epileptiform activity; also recorded: does not induce epileptiform activity
behavioral convulsions (modified Racine score 0–5) (Male C57Bl/6 mice; 100 mg/kg ip): no measurable behavioral disturbances at any time point; also recorded: no adverse effects

mGlu1 PAM activity in words (human mGlu1 WT receptor [1]): inactive
Compound: O=C(Nc1ccc(N2C(=O)c3ccccc3C2=O)c(Cl)c1)c1cnco1 [9d]

rat CLHEP [3]: 63.3 mL/min/kg
rat CLINT [3]: 661 mL/min/kg
human CLINT [5]: 262 mL/min/kg
Compound: O=C(Nc1nc(C(F)(F)F)co1)C1c2ccccc2Oc2ccccc21 [compound 5, reference compound]
behavioral convulsions (modified Racine score 0–5) (Male C57Bl/6 mice; 100 mg/kg ip): no adverse effects

Compound: C[C@@H](NC(=O)c1ccc(C#Cc2cccc(F)c2)cn1)C(C)(C)O [compound 18, (R)-5-((3-fluorophenyl)ethynyl)-N-(3-hydroxy-3-methylbutan-2-yl)picolinamide, reference compound]
time of peak convulsion responses after administration (Male C57Bl/6 mice; 1 or 3 mg/kg ip): approximately 5 min
behavioral convulsions (modified Racine score 0–5) (Male C57Bl/6 mice; 1 or 3 mg/kg ip): severe, dose-dependent behavioral manifestations of seizure activity; also recorded: Severe, dose-dependent behavioral convulsions

human fu plasma [6]: unstable
rat CLHEP [3]: 17.2 mL/min/kg
rat CLINT [3]: 22.8 mL/min/kg
rat mGlu1 pEC50 (rat mGlu1 WT receptors): 6.95 ± 0.13
parent compound remaining in rat plasma [7]: no parent 17d remains
rat fu plasma [8]: unstable
human CLINT [5]: 2.90 mL/min/kg
parent compound remaining in human plasma [9]: no parent 17d remains
Compound: Cc1ccoc1C(=O)Nc1ccc(N2C(=O)c3ccc(Cl)cc3C2=O)c(Cl)c1 [17d, N-(3-Chloro-4-(5-chloro-1,3-dioxoisoindolin-2-yl)phenyl)-3-methylfuran-2-carboxamide]
behavioral convulsions (modified Racine score 0–5) (Male C57Bl/6 mice; 100 mg/kg ip): no measurable behavioral disturbances at any time point; also recorded: no adverse effects

mGlu1 PAM activity in words (human mGlu1 WT receptor [1]): inactive
Compound: O=C(Nc1ccc(N2C(=O)c3ccccc3C2=O)c(Cl)c1)C1CCCO1 (stereo not drawn) [9n]

induction of epileptiform activity in CA3 ([4]; 50 μM, positive control): induced marked epileptiform activity
Compound: N[C@H](C(=O)O)c1cc(O)cc(O)c1 [DHPG, S-3,5-dihydroxyphe-nylglycine, reference compound]

mGlu1 PAM activity in words (human mGlu1 WT receptor [1]): inactive
Compound: O=C(Nc1ccc(N2C(=O)c3ccccc3C2=O)c(Cl)c1)c1cc2ccccc2o1 [10m]

human fu plasma [6]: unstable
rat CLINT [3]: 39.9 mL/min/kg
rat fu plasma [8]: unstable
human CLINT [5]: 17.2 mL/min/kg
Compound: O=C(Nc1ccc(N2C(=O)c3cccc(Cl)c3C2=O)c(Cl)c1)c1ncccc1Cl [compound 8, reference compound]

agonism at the highest concentration (human mGlu1 WT receptor [10]): < 20%
Compound: Cc1ccoc1C(=O)Nc1ccc(N2C(=O)c3ccc(F)cc3C2=O)c(Cl)c1 [17f, N-(3-Chloro-4-(5-fluoro-1,3-dioxoisoindolin-2-yl)phenyl)-3-methylfuran-2-carboxamide]

mGlu1 PAM activity in words (human mGlu1 WT receptor [1]): inactive
Compound: O=C(Nc1ccc(N2C(=O)c3ccccc3C2=O)c(Cl)c1)c1coc2ccccc12 [10n]

human fu plasma [6]: unstable
rat CLHEP [3]: 59.7 mL/min/kg
rat CLINT [3]: 405 mL/min/kg
rat mGlu1 pEC50 (rat mGlu1 WT receptors): 6.95 ± 0.15
human CLINT [5]: 167 mL/min/kg
CLp (Rat iv PK): 382 mL/min/kg
clearance (Rat iv PK; rat, plasma, iv, 0.2 mg/kg, CLp): 283 mL/min/kg
Compound: Cc1ccoc1C(=O)Nc1ccc(N2C(=O)c3ccncc3C2=O)c(Cl)c1 [17g, N-(3-Chloro-4-(1,3-dioxo-1,3-dihydro-2H-pyrrolo[3,4-c]-pyridin-2-yl)phenyl)-3-methylfuran-2-carboxamide]
behavioral convulsions (modified Racine score 0–5) (Male C57Bl/6 mice; 100 mg/kg ip): no measurable behavioral disturbances at any time point; also recorded: no adverse effects

mGlu1 PAM activity in words (human mGlu1 WT receptor [1]): inactive
Compound: O=C(Nc1ccc(N2C(=O)c3ccccc3C2=O)c(Cl)c1)c1ncco1 [9e]

— article PMC4839290 (Journal of medicinal chemistry, 2015)
